{"data": "Published values gathered from unrelated publications", "target": "Serine/threonine-protein kinase D2 (PRKD2, Homo sapiens, UniProt Q9BZL6)", "Sequence (Q9BZL6 1-878, as in one of the studies)": "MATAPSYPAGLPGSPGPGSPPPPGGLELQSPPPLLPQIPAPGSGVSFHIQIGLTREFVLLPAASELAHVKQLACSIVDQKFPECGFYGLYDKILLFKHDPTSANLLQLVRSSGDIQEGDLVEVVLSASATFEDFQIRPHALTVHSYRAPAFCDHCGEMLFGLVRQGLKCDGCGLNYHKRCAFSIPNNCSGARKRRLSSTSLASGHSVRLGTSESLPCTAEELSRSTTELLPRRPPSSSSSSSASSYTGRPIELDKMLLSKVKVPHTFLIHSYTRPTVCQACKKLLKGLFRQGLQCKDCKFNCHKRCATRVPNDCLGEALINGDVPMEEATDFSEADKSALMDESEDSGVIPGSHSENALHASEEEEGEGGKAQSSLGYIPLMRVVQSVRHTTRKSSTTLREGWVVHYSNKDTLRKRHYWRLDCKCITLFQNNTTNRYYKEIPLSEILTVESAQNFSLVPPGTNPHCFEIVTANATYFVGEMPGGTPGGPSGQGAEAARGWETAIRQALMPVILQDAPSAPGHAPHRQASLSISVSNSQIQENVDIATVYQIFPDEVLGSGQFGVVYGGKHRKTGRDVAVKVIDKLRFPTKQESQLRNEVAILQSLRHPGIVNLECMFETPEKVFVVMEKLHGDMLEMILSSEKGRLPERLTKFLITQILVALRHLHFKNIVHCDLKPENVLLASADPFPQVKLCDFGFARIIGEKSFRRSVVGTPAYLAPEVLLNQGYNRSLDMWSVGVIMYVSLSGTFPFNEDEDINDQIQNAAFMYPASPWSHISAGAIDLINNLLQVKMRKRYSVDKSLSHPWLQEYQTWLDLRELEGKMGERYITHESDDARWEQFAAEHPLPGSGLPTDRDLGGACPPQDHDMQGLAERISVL"}
{"Structure (SMILES)": "COc1cc(Nc2ncc(F)c(Nc3ccc4c(n3)NC(=O)C(C)(C)O4)n2)cc(OC)c1OC", "effect on": "binding", "concentration": "10 µM", "endpoint": "inhibition", "result": "0%"}
{"Structure (SMILES)": "Cn1cc(-c2cccc(N3CCc4c(sc5c4CC(C)(C)C5)C3=O)c2CO)cc(Nc2ccncn2)c1=O", "effect on": "enzyme activity", "mode": "inhibitor", "concentration": "1 µM", "endpoint": "inhibition", "result": "0%"}
{"Structure (SMILES)": "Cc1nn(C)cc1-c1nc2c(N3CCN(Cc4ccc(Cl)cc4)CC3)c(Cl)cnc2[nH]1", "effect on": "binding", "method": "competition with immobilised ligand", "concentration": "1 µM", "endpoint": "remaining binding", "result": "100%"}
{"Structure (SMILES)": "CC(C)(C)c1cc(C=C(C#N)C#N)cc(Br)c1O", "effect on": "enzyme activity", "mode": "inhibitor", "concentration": "0.5 µM", "endpoint": "remaining activity", "result": "108%"}
{"Structure (SMILES)": "Nc1ncc(-c2nc(N3CCOCC3)nc(N3CCOCC3)n2)c(C(F)F)n1", "effect on": "binding", "method": "competition with immobilised ligand", "concentration": "10 µM", "endpoint": "remaining binding", "result": "99%"}
{"Structure (SMILES)": "Cn1cc(-c2cc(F)cc(N3CCn4c(cc5c4CCCC5)C3=O)c2CO)cc(Nc2ccc(N3CCN(C4COC4)CC3)cn2)c1=O", "effect on": "enzyme activity", "mode": "inhibitor", "concentration": "0.1 µM", "endpoint": "inhibition", "result": "11%"}
{"Structure (SMILES)": "O=c1[nH]c2ccccc2n1C1CCN(Cc2ccc(-c3[nH]c4cc5ncnc5cc4nc3-c3ccccc3)cc2)CC1", "effect on": "cell-free assay", "concentration": "0.5 µM", "endpoint": "remaining signal", "result": "109%"}
{"Structure (SMILES)": "COc1ncccc1-c1cnn2ccc(N3CCN(C(=O)OC(C)C)CC3)nc12", "effect on": "binding", "method": "competition with immobilised ligand", "concentration": "1 µM", "endpoint": "remaining binding", "result": "100%"}
{"Structure (SMILES)": "Cn1cncc1[C@](O)(COc1ccc(C#N)cc1-c1ccc(OC(F)(F)F)cc1)c1ccc(C#N)cc1", "effect on": "cell-free assay", "method": "competition with immobilised ligand", "concentration": "1 µM", "endpoint": "remaining binding", "result": "84%"}
